Screens (PubChem BioAssay)
MC4R antagonist: human MC4R antagonism in cAMP assay; P32245; MC4R-expressing cells, MTII-stimulated cAMP, LANCE TR-FRET; inhibition, % at 6.5 µM; 0.48% of 360,000 active;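 active means inhibition above its plate's cutoff, the mean of tested wells on that plate plus 3 SD, cut at about 29% in these data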;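 further: 0% = Melanotan II alone and 100% = Melanotan II plus saturating MCL0020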
Target sequence (P32245 whole entry, looked up): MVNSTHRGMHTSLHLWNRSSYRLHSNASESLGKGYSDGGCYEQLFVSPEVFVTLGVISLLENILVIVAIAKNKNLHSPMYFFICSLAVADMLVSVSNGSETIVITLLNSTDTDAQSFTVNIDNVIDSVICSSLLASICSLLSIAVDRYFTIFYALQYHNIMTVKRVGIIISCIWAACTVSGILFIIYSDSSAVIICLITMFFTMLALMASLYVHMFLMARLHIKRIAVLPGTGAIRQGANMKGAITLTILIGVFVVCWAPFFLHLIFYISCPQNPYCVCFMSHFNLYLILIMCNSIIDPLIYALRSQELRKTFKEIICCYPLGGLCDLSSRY
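System: U2OS cells stably expressing human melanocortin 4 receptor (MC4R). Reagent: Melanotan II challenge after compound preincubation. Doses: 6.5 µM. Times: 30-min compound, 1-h challenge, 1-h detection, room temperature. Measured by: TR-FRET with Eu-cAMP and labeled anti-cAMP, 671 nm. Replicates: singlicate.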
TAAR1 agonist: human TAAR1 agonism. CHO RD-HGA16 TAAR1, Fluo-8 calcium fluorescence; vehicle wells 0%, saturating PEA agonist 100%. 0.99% of 360,000 active. Q96RJ0. AID 624467. activation, % at 3 µM;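 active means activation above the mean activation of all test compounds in the run plus 3 SD, cut at about 38% in these data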
Target sequence (Q96RJ0 whole entry, looked up): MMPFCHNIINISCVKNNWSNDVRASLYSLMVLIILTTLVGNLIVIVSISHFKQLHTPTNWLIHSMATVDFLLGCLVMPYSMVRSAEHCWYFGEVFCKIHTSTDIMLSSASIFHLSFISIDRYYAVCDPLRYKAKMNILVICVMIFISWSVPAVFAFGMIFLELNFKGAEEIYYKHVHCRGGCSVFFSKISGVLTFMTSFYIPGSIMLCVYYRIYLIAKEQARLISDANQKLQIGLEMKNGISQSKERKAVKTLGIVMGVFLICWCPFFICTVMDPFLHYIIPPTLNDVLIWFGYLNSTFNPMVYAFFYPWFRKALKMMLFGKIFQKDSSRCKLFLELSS
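Assay system – CHO-derived RD-HGA16 cells with stable Gα16 and human TAAR1 · Compound dosing – one-point dosing at 3 µM (nominal) · Incubation – 17-24 h seeding, 75 min 37 °C dye, 30 min RT · Measured by – kinetic Fluo-8 calcium fluorescence · Control set – DMSO vehicle as 0%, PEA at EC100 as 100% · Repeats – single well for each compound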
B2AR ag: human beta-2 adrenergic receptor agonism by FAP | response, % (test concentration not listed) | 0.43% of 340,000 active | Am2.2-beta2AR cells, FAP receptor internalization, flow cytometry | AID 504454 | P07550;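 active means response above a set limit, near 3 SD of response in nonfluorescent compounds, cut at about 42% in these data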
MC4R barr agon: human MC4R agonism via beta-arrestin; U2OS MC4R beta-arrestin complementation, luminescence; percent of melanotan II response, DMSO zero; P32245; activation, % at 8.9 µM; AID 540308; 0.98% of 360,000 active;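 active means activation above a per-plate cutoff, the mean activation of sample wells on that plate plus 3 SD, cut at about 8% in these data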
HTR2A ag: agonists of mouse serotonin 5-HT2A receptor (HTR2A). CHO-K1 mHTR2A beta-arrestin complementation, luminescence; percent of 30 µM serotonin response. activation, % at 7.6 µM. 0.66% of 360,000 active. AID 624169;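 active means activation above a run cutoff, the mean activation of all tested compounds plus 3 SD, cut at about 14% in these data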;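 further: 0% = plate median of compound wells and 100% = 30 µM serotonin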
TAAR1 antagonist: human TAAR1 antagonism | 1.5% of 360,000 active | Q96RJ0 | AID 624466 | inhibition, % at 3 µM | CHO RD-HGA16 TAAR1, Fluo-8 calcium fluorescence, antagonist;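 active means inhibition above a per-plate cutoff, the mean inhibition of test compounds on that plate plus 3 SD, cut at about 49% in these data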;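 further: 0% = DMSO plus EC80 beta-PEA response and 100% = DMSO alone without agonist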
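Test system – hTAAR1-expressing CHO RD-HGA16 cells, Gα16-coupled · Reagent – β-PEA at EC80 concentration, post-compound challenge · Compound dosing – 3 µM, single point · Timing – 140 s kinetic read after compound, 140 s after agonist · Detection – Fluo-8 intracellular calcium dye fluorescence, real-time kinetic reads · Control set – DMSO and EC80 PEA controls · Repeats – n of 1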
nonsel antag count: nonselective antagonism, TAAR1 counter-screen | shares compounds with TAAR1 antagonist | counterscreen cell line, calcium fluorescence, antagonist mode | inhibition, % at 3 µM | 77% of 2,400 active; in the data active means inhibition above about 22%;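 further: CHO-Ga16 host cells stimulated with ATP at an EC80 level; 0% = agonist EC80 plus vehicle and 100% = vehicle without agonist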
TAAR1 antag conf: human TAAR1 antagonism, confirmed; 40% of 2,400 active; inhibition, % at 3 µM; shares compounds with TAAR1 antagonist; TAAR1-expressing cells, fluorescence antagonist read-out; in the data active means inhibition above about 49%;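 further: CHO-Ga16 host cells challenged with agonist PEA near its EC80; 0% = agonist at EC80 plus vehicle and 100% = vehicle with no agonist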
Ga16 nonsel ag: counter-screen for TAAR1 antagonists: nonselective Ga16 agonists; shares compounds with TAAR1 antagonist; Ga16-expressing cells, calcium fluorescence, agonist counterscreen; activation, % at 3 µM; 18% of 2,400 active; in the data active means activation above about 12%;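 further: 0% = vehicle wells and 100% = saturating stimulus response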
TAAR1 ag counter: activates human TAAR1 in antagonist counter-screen. shares compounds with TAAR1 antagonist. hTAAR1 cell line, fluorescence activation, agonist mode. activation, % at 3 µM. 2% of 2,400 active. AID 651955; in the data active means activation above about 37%;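 further: CHO cells stably expressing TAAR1 with calcium dye readout; 0% = DMSO vehicle and 100% = full agonist response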
Active calls of the source: *; nt = not tested or not shown. This is a sample that favours compounds with a hit; in the whole collection about 4.3% have one here.

SMILES | MC4R antagonist | TAAR1 agonist | B2AR ag | MC4R barr agon | HTR2A ag | TAAR1 antagonist | nonsel antag count | TAAR1 antag conf | Ga16 nonsel ag | TAAR1 ag counter
Cc1nc2ccccc2c2oc(C(=O)N3CCc4ccccc4C3)cc12 | 2 | 3 | -5 | 0 | 4 | 58* | 26* | 49* | 15* | 18
CC(C)(C)C(=O)Nc1ccc(C(=O)COC(=O)C2=COCCO2)cc1 | -3 | 2 | -1 | -2 | 1 | -14 | nt | nt | nt | nt
Cn1cnnc1SCC(=O)NC1CC1 | 7 | 6 | 0 | 0 | 3 | 3 | nt | nt | nt | nt
CCOC(=O)C1(C)CCCCCN1C(=O)c1ccc(SC(F)(F)F)cc1 (configuration not stated) | 8 | 5 | nt | -1 | 0 | -20 | nt | nt | nt | nt
CCCCOCC1CN(CCCC)S(=O)(=O)c2c(Oc3ccc(OC)cc3)cccc2O1 (configuration not stated) | nt | 2 | nt | nt | nt | -11 | nt | nt | nt | nt
C(=N\Nc1nc(Nc2ccccc2)nc(Nc2ccccc2)n1)/c1cccnc1 | 14 | 9 | 3 | -1 | -7 | 57* | 25* | 46 | 5 | 1
COc1cc(/C=N\NC(=O)c2cccnc2)ccc1OC(=O)c1ccccc1Cl | 7 | 12 | 22 | -3 | -4 | 54* | 28* | 35 | 16* | 20
C=CCN1[C@@H](Cc2ccccc2)COCCS1(=O)=O | 6 | 0 | -2 | 0 | 0 | 3 | nt | nt | nt | nt
C[C@@H]1COC(=O)[C@H](Cc2ccc(F)cc2)CC/C=C\C[C@@H](CC(=O)NCCO)C(=O)N1 | 0 | 6 | -3 | -1 | -4 | 3 | nt | nt | nt | nt
COC(=O)c1c(C)[nH]c(C(=O)COC(=O)CCc2ccc(OC)c(OC)c2)c1C | -2 | 3 | nt | 3 | 1 | -5 | nt | nt | nt | nt
Cc1n[nH]c(C)c1CCc1nc2c3ccccc3nc(SCC(=O)Nc3ccccc3F)n2n1 | 3 | 9 | 5 | 4 | 2 | 61* | 23* | 37 | 9 | 10
COC(=O)CC1C(=O)NCCN1C(=S)Nc1ccccc1 (configuration not stated) | 7 | 2 | 2 | -3 | 4 | 0 | nt | nt | nt | nt
O=C(NCCCCc1ccccc1)C1CC(c2ccc(C(F)(F)F)cc2)=NO1 (configuration not stated) | -3 | 28 | -5 | -1 | -2 | 84* | 23* | 18 | 3 | 3
COc1cccc(NC(=O)C2CCN(C(=O)[C@@H]3Cc4ccccc4CN3C(=O)OC(C)(C)C)CC2)c1 | 7 | 15 | 11 | 1 | -4 | 53* | 24* | 44 | 10 | 15
O=C(CSc1nnc(-c2ccccc2F)n1C1CC1)NCc1ccco1 | 8 | 20 | -11 | -5 | -8 | -7 | nt | nt | nt | nt
COc1ccc(NC(=O)c2cc(-c3ccccn3)nc3ccccc23)cc1S(=O)(=O)N(C)C | 23 | 22 | 12 | -2 | 0 | 69* | 25* | 43 | 9 | 10
COc1ccc(-c2nc3c(c(=O)n(C)c(=O)n3C)n2CC2CC(c3ccccc3)=NO2)cc1OC (configuration not stated) | 3 | 25 | 8 | 2 | 2 | 62* | 30* | 50* | 10 | 11
O=C(Nc1nccs1)c1cn(-c2ccccc2)nc1-c1ccccc1 | -6 | 7 | 10 | -1 | 0 | 72* | 12 | 38 | 3 | 2
CC1(c2ccccc2)NC(=O)N(CC(=O)Nc2cccc(/C=C/c3ccccn3)c2)C1=O (configuration not stated) | -8 | 9 | 13 | -2 | 3 | 50* | 15 | 33 | 6 | 10
N=C1/C(=C\c2ccc(-c3cccc(C(=O)O)c3)o2)C(=O)N=C2SC=C(c3ccccc3)N12 | -5 | 11 | 19 | -1 | -3 | 76* | 25* | 42 | 8 | 5
O=C(c1ccncc1)c1ccc(N2CCN(C3CC(=O)N(Cc4ccccc4)C3=O)CC2)cc1 (configuration not stated) | 12 | 27 | -16 | -1 | 4 | 51* | 26* | 27 | 11 | 10
COc1ccc(/C=N\NC(=O)c2ccc(F)cc2)cc1COc1ccccc1C(N)=O | 13 | 1 | -6 | 0 | -3 | -8 | nt | nt | nt | nt
O=C(NCC1CCCO1)C(c1cccnc1)N(C(=O)Cc1cccs1)c1ccccc1 (configuration not stated) | -1 | 24 | 1 | -1 | 0 | 54* | 21 | 47 | 10 | 10
Nc1cc(=O)[nH]c(=O)n1CCc1ccccc1 | 5 | 8 | -4 | 0 | -2 | -7 | nt | nt | nt | nt
CN(C)c1ncnc2c1ccn2C1OC(CO)C(O)C1O (configuration not stated) | -4 | 3 | -3 | -1 | -1 | -10 | nt | nt | nt | nt
SMILES | MC4R antagonist | TAAR1 agonist | B2AR ag | MC4R barr agon | HTR2A ag | TAAR1 antagonist | nonsel antag count | TAAR1 antag conf | Ga16 nonsel ag | TAAR1 ag counter
CN(Cc1ccccc1)C(=O)c1ccc(NC(=O)C2CCN(C(=O)OC(C)(C)C)CC2)cc1 | 8 | 23 | 6 | 0 | 7 | 60* | 47* | 43 | 14* | 14
O=C(NCCN1CCOCC1)c1ccccc1N1C(=O)[C@@H]2Cc3c([nH]c4ccccc34)C(c3ccc(F)cc3)N2C1=O (some centres not stated) | 9 | 12 | 0 | 0 | 1 | 50* | 13 | 22 | 3 | 7
Clc1ccccc1OCCn1nnc2ccccc21 | -2 | 4 | -8 | -2 | 1 | -5 | nt | nt | nt | nt
C#CCNC(=O)C[C@@H]1C[C@@]2(C(=O)OC)CC(C)(C)CC=C2N(CCCCCCCC)C1=O | nt | 2 | nt | nt | -8 | -45 | nt | nt | nt | nt
CC(C)(C)OC(=O)CNC(=O)c1[nH]cnc1C(=O)NC1CCN(C(=O)OC(C)(C)C)CC1 | nt | 14 | 5 | nt | nt | 35 | nt | nt | nt | nt
Cc1ccc(S(=O)(=O)Nc2c(C)n(C)n(-c3ccccc3)c2=O)cc1C(=O)OC(C)C(=O)c1ccccc1 (configuration not stated) | 11 | 0 | 1 | -2 | -2 | 8 | nt | nt | nt | nt
C[C@H]1CNC(=O)c2c(C(=O)Nc3ccc(CNC(=O)OC(C)(C)C)cc3)ncn21 | 17 | 14 | nt | 0 | 8 | 55* | 34* | 46 | 9 | 5
